Assay results: ChEMBL document CHEMBL3600334, “Neolignans from Aristolochia fordiana Prevent Oxidative Stress-Induced Neuronal Death through Maintaining the Nrf2/HO-1 Pathway in HT22 Cells” (J Nat Prod, 2015)
Activity calls are given as the source filed them. The rule behind the calls is not given here.

How the values were obtained:
HT-22 [1] = test: Neuroprotective activity in mouse HT22 cells assessed as decrease of glutamate-induced ROS production at 30 uM pretreated 30 mins before glutamate challenge measured after 12 hrs using H2DCF-DA staining by fluorescence assay; type: functional, cell-based
Method in brief: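 HT22 cells given 30 μM compound 30 min before 2 mM glutamate for 12 h. After a PBS wash, stained with 10 μM H2-DCF-DA in serum-free medium, 25 min, 37 °C, dark. Cells photographed, then lysed in 1% Triton X-100/PBS 10 min at 37 °C. Fluorescence read at ex 490/em 525 nm, as percent of untreated control.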

HT-22 [2] = test: Cytotoxicity against mouse HT22 cells assessed as […] at 30 uM after 24 hrs by MTT assay; type: cell-based; conditions: ht-22, 24 h
Method in brief: (§1)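 HT22 mouse hippocampal cells in DMEM/10% FBS, 37 °C, 5% CO2, seeded 10 000 cells/well and grown 24 h. Compounds added from DMSO stock (0.1% DMSO vehicle) for 24 h. MTT (5 mg/mL) 2 h at 37 °C, formazan dissolved in DMSO, OD 570 nm. Expressed as fold of untreated control; n = 6 wells.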

HT-22 [3] = test: Neuroprotective activity in mouse HT22 cells assessed as protection against glutamate-induced cell death pretreated 30 mins before glutamate challenge measured after 24 hrs by MTT assay; type: functional, cell-based
Method in brief: (§2)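 HT22 cells seeded 10 000/well, 24 h. Compounds (0.1% DMSO vehicle) added 30 min before 2 mM glutamate, then 24 h. MTT (5 mg/mL) 2 h at 37 °C, formazan in DMSO, OD 570 nm. Fold of untreated control; mean ± SD, n = 6.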

HT-22 [4] = test: Cytotoxicity against mouse HT22 cells assessed as cell viability at 30 uM after 24 hrs by MTT assay; type: cell-based; conditions: ht-22, 24 h; method in brief: as §1
HT-22 [5] = test: Neuroprotective activity in mouse HT22 cells assessed as protection against glutamate-induced change in cell morphology at 1 to 30 uM pretreated 30 mins before glutamate challenge measured after 24 hrs by MTT assay; type: functional, cell-based; conditions: in the assay text read “by photomicroscopy” for “by MTT assay”
Method in brief: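 HT22 cells given compounds 30 min before 2 mM glutamate for 24 h. Morphology then photographed under a photomicroscope.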

HT-22 [6] = test: Effect on Nrf2/HO-1 protein expression in mouse HT22 cells at 30 uM after 12 hrs by Western blotting assay
HT-22 [7] = test: Neuroprotective activity in mouse HT22 cells assessed as protection against glutamate-induced cell death at 1 to 30 uM pretreated 30 mins before glutamate challenge measured after 24 hrs by MTT assay; type: functional, cell-based; method in brief: as §2
HT-22 [8] = test: Neuroprotective activity in mouse HT22 cells assessed as decrease of glutamate-induced decrease in Bcl-2 protein expression at 30 uM pretreated […] by Western blotting assay
HT-22 [9] = test: Neuroprotective activity in mouse HT22 cells assessed as decrease of glutamate-induced increase in LDH level at 30 uM pretreated 30 mins before glutamate challenge measured after 24 hrs
HT-22 [10] = test: Neuroprotective activity in mouse HT22 cells assessed as decrease of glutamate-induced decrease in Nrf2/HO-1 protein expression at 30 uM pretreated 30 mins before glutamate challenge measured after 12 hrs by Western blotting assay; type: functional, cell-based

Row | Compound | Activity (HT-22 [1]) | Activity (HT-22 [2]) | Activity (HT-22 [3]) | Activity (HT-22 [4]) | Activity (HT-22 [5]) | Activity (HT-22 [6]) | Activity (HT-22 [7]) | Activity (HT-22 [8]) | Activity (HT-22 [9]) | Activity (HT-22 [10])
1 | C/C=C/c1cc(OC)c2oc(-c3ccc(O)c(OC)c3)c(C)c2c1 | Active | Toxic | Dose-dependent effect | Non-toxic | Active | inactive | Active | Active | Active | Active
2 | C/C=C/c1ccc2oc(-c3ccc(O)cc3)c(C)c2c1 [RATANIAPHENOL II] | Active | Toxic | Dose-dependent effect | Non-toxic | Active | inactive | Active | Active | Active | Active
3 | C/C=C/c1cc(OC)c2oc(-c3ccc(O)cc3)c(C)c2c1 | Active |  | Dose-dependent effect | Non-toxic | Active | inactive | Active | Active | Active | Active
4 | C/C=C/c1cc(OC)c2c(c1)[C@@H](C)[C@H](c1ccc(O)c(OC)c1)O2 [LICARINE A] | Active |  | Dose-dependent effect | Non-toxic | Active | inactive | Active | Active | Active | Active
5 | COc1cc([C@H]2O[C@@H](c3ccc(O)c(OC)c3)[C@H](C)[C@@H]2C)ccc1O [NECTANDRIN B] | Active |  | Dose-dependent effect | Non-toxic | Active | inactive | Active | Active | Active | Active
6 | COc1cc([C@H]2O[C@@H](c3ccc(O)c(OC)c3)[C@@H](C)[C@@H]2C)ccc1O | Active |  | Dose-dependent effect | Non-toxic | Active | inactive | Active | Active | Active | Active
